Experimental findings from ChEMBL document CHEMBL1125882, “The agonist pharmacophore of the benzodiazepine receptor. Synthesis of a selective anticonvulsant/anxiolytic” (J Med Chem, 1991) are described below.

Assay [1] has as its system Mus musculus. The experiment in a line: Number of mice impaired to that of number of mice tested at 20 mg/kg; 0/10. It counts as functional.
Assay [2] has as its system Mus musculus. The experiment in a line: Tested for inhibition of pentylenetetrazole (PTZ = 80 mg/kg (ip)) induced seizures in mice at a dose of 0.5-40 mg/kg i.p. Format: functional. Particulars: route intraperitoneal. The method, boiled down:
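Mice pretreated ip with drug (0.5-40 mg/kg); 15 min later pentylenetetrazole 80 mg/kg ip. Tonic and/or clonic seizures were scored over the next 15 min. 5-14 mice per dose point; ED50 taken from the dose-response curve.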

For assay [3], the target named is GABA-A receptor; anion channel. Description: Effect on [3H]flunitrazepam binding to Benzodiazepine receptor. It counts as protein-complex assay, Rattus norvegicus.
For assay [4], the system named is Mus musculus. Description: Effects on Diazepam-Induced Myorelaxation in mice was determined at 10 mg/kg. Format: functional.
Assay [5] concerns Mus musculus. Description: Effects on Diazepam-Induced Myorelaxation in mice was determined at 20 mg/kg. Format: functional.
In assay [6] the test system is Mus musculus. Description: Number of mice impaired to that of number of mice tested at 10 mg/kg; 0/10. Format: functional.
Assay [7] is filed under the species Mus musculus. The experiment in a line: Effects on Diazepam-Induced Myorelaxation in mice was determined. It counts as functional.
Assay [8] relates to Mus musculus. Description: Effects on Diazepam-Induced Myorelaxation in mice was determined when administered along with compound 1 at 10 mg/kg. It counts as functional.
The test system of assay [9] is Mus musculus. The experiment in a line: Effects on Diazepam-Induced Myorelaxation in mice was determined when administered along with compound 1 at 20 mg/kg. It counts as functional.

As a reminder, the ED50 is the dose that gives a 50% effect, or the effect in half of the subjects. Low readings indicate greater potency, high ones weaker potency. The term IC50 denotes the midpoint of a concentration-inhibition curve. Lower therefore signals inhibition by little substance. With `CCCOc1ccc2[nH]c3cnc(C(=O)OCC)c(COC)c3c2c1`, the Activity in assay [1] and in [6] was 0 each time. Moreover, in [2], the 50% effect level (ED50) was put at a dose of 1.6 mg/kg. This compound gave an IC50 in assay [3] of 8 nM. For the same compound, the Impaired in assay [4] and in assay [5] was 0% throughout.

On to `CN1C(=O)CN=C(c2ccccc2)c2cc(Cl)ccc21` [DIAZEPAM], for which the Impaired stood at 100% in assay [7], 50% in [8] and 0% in assay [9].
